A short description of experiment [1]: Displacement of [3H]NTI from guinea pig forebrain delta opioid receptor. Also noted: species or system Cavia porcellus. The procedure, abridged: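 Radioligand competition binding in duplicate on guinea-pig brain homogenate. Cerebellum was used for κ and forebrain for μ and δ. The μ tracer was [³H]DAMGO, δ was [³H]NTI and κ was [³H]U-69,593. Affinity was expressed as Ki.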
For orientation: Displacement assays read how much labelled ligand stays bound in the presence of the test substance.

Experiment [2] concerns the target Kappa-type opioid receptor (Cavia porcellus, UniProt P41144). The experiment in a line: Displacement of [3H]U69593 from guinea pig cerebellum kappa opioid receptor. In kind it is tissue-based. In a few lines:
(§1)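 Radioligand competition binding in duplicate on guinea-pig brain homogenate. Cerebellum was used for κ and forebrain for μ and δ. Affinity was expressed as Ki.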

For a further experiment, the target named is Mu-type opioid receptor (Cavia porcellus, UniProt P97266). The experiment is described as follows: Displacement of [3H]DAMGO from guinea pig forebrain mu opioid receptor. In a few lines:
as §1

Experiment [3] has as its system Mus musculus. The experiment is described as follows: Antinociceptive activity in sc dosed mouse assessed as inhibition of acetic acid-induced writhing response. It counts as functional. (In writhing tests, fewer writhes than in controls are read as antinociception.)
Experiment [4] deals with Mus musculus. The experiment is described as follows: Antinociceptive activity in sc dosed mouse assessed as inhibition of acetic acid-induced writhing response at 0.03 mg/kg in presence of 20 mg/kg kappa opioid receptor antagonist nor-BNI. It counts as functional, organism-based.
The test system of experiment [5] is Mus musculus. The experiment in a line: Antinociceptive activity in sc dosed mouse assessed as inhibition of acetic acid-induced writhing response at 0.03 mg/kg in presence of 3 mg/kg delta opioid receptor antagonist NTI. In kind it is functional, organism-based.
Experiment [6] relates to Mus musculus. The experiment is described as follows: Antinociceptive activity in sc dosed mouse assessed as inhibition of acetic acid-induced writhing response at 0.03 mg/kg in presence of 0.3 mg/kg mu opioid receptor antagonist naloxone. It counts as functional, organism-based.

The term Ki denotes a dissociation constant, usually derived from enzyme kinetics or from competition with a known ligand. Higher therefore signals a looser hold on the target. The ED50 is the dose at which the effect has come halfway, by size or by number of responders.

Molecules are shown by their SMILES. Calls of active or inactive are those of the source. No cut-off for these calls is given here.

Sequence of Mu-type opioid receptor (P97266 whole entry): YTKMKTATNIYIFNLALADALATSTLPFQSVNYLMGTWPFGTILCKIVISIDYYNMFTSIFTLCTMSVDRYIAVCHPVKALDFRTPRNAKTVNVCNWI
Sequence of Kappa-type opioid receptor (P41144 whole entry): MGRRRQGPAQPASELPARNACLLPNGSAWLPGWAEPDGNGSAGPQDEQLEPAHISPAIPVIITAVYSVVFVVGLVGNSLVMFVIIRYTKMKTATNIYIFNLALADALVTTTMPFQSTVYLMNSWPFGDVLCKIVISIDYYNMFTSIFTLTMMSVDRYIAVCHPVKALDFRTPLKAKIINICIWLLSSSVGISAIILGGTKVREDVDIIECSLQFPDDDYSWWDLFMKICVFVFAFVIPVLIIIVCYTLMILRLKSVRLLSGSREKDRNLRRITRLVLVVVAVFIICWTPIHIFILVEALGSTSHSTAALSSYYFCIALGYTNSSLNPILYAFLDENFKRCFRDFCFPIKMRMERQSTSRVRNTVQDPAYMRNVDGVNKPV

In experiment [1], `O=C1CC[C@@]2(O)[C@H]3Cc4ccc(O)c5c4[C@@]2(CCN3CC2CC2)[C@H]1O5` [NALTREXONE] gave a Ki of 20.7 nM.
With `O=C(Nc1ccccc1)[C@@H]1O[C@@]23CC[C@@]1(O)[C@@H]1Oc4c(O)ccc5c4[C@@]12CCN(CC1CC1)[C@@H]3C5`, the inhibitory constant (Ki) in experiment [2] was determined as 0.152 nM; in experiment [1], 3.23 nM; on Mu-type opioid receptor it was 0.205 nM.
As to `O=C(Nc1ccccc1)[C@H]1O[C@@]23CC[C@]1(O)[C@@H]1Oc4c(O)ccc5c4[C@@]12CCN(CC1CC1)[C@@H]3C5`, in the experiment on Mus musculus [3], the Activity result was “Dose-dependent effect”. In addition, in the experiment on Mus musculus [3], the ED50 was 6.3 µg/kg. The figures for the inhibition constant Ki (in experiment [2]; in experiment [1]; at Mu-type opioid receptor) were 0.111 nM, 2.73 nM and 0.212 nM, respectively. The result in the experiment on Mus musculus [4] was inactive. The outcome with Mus musculus [5] and in the experiment with Mus musculus [6] was Active.
As for `CN(C(=O)/C=C/c1ccco1)[C@@H]1CC[C@@]2(O)[C@H]3Cc4ccc(O)c5c4[C@@]2(CCN3CC2CC2)[C@H]1O5`, the results for the Ki (in experiment [2]; in experiment [1]; on Mu-type opioid receptor) were 0.225 nM, 96.5 nM and 0.582 nM, respectively.

For the origin of these results see ChEMBL document CHEMBL1153184, “Drug design and synthesis of a novel kappa opioid receptor agonist with an oxabicyclo[2.2.2]octane skeleton and its pharmacology” (Bioorg Med Chem Lett, 2010).
